Screens: PubChem BioAssay, several laboratories
NR2E3 ag-1: NR2E3 agonists in two-hybrid cells, primary screen, cell-based, luminescence, CHO-S, Gal4-NCOR/VP16-NR2E3; luciferase; inhibition of corepressor binding, % at 3.98 µM; 360,000 tested, 0.35% active; AID 602229, 2012;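 active = inhibition above the mean of all tested compounds plus 3 SD, cut at about 70% in these data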;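 note: higher means lower luciferase signal from less NR2E3 corepressor binding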
Jurkat NFkB inh: inhibitors of induced NF-kB luciferase reporter, primary screen, TCR NF-kB activation inhibitor project, cell-based, luminescence, uHTS | 330,000 tested, 0.53% active | AID 435003, 2010 | inhibition, % at 4 µM | Jurkat, PMA/ionomycin-induced NF-kB luciferase reporter; in the data active = inhibition above about 50%
Gli-Sufu block: Gli-Sufu pathway antagonists, primary screen, luciferase luminescence, Sufu-KO-LIGHT cells, uHTS; Sufu-KO-LIGHT fibroblasts, Gli luciferase reporter luminescence; inhibition, % at 5 µM; 340,000 tested, 0.74% active; AID 588413, 2011;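 active = inhibition above about 55%, limit read from the data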
GalR3 antagonist: GalR3 antagonists in HEK293 cells, primary screen, cell-based, fluorescence readout; Galanin receptor type 3 (Homo sapiens), O60755; HEK293 GalR3-CNG cAMP membrane potential fluorescence; galR3 body fused to GalR1 C-terminus; inhibition, % at 3 µM; 360,000 tested, 0.44% active; AID 651719, 2012;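 active = inhibition above the screen-wide average plus 3 SD, cut at about 13% in these data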;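 note: forskolin and galanin both at EC90 stimulate the cells; cAMP rise reported by CNG channel membrane potential dye signal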
Target sequence (O60755 1-299 limits assumed): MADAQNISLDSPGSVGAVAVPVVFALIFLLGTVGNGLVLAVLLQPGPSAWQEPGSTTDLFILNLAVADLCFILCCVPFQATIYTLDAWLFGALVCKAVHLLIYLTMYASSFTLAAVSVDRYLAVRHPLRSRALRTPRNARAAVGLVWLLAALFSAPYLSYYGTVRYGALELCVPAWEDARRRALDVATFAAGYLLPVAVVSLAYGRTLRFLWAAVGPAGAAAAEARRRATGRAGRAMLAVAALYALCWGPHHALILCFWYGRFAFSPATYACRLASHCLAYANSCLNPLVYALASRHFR
697 NFkB inh: inhibitors of PMA/ionomycin-induced NF-kB reporter, 697 cells, primary screen, B-cell NF-kB inhibitor project, cell-based, luminescence, uHTS | 697 B-cell NF-kB luciferase reporter, 16 h | inhibition, % at 4 µM | 330,000 tested, 0.33% active | AID 435022, 2010; in the data active = inhibition above about 35%
NR2E3 ag-2: inhibitors of NR2E3-RetCOR corepressor binding, primary screen, NR2E3 agonist project, biochemical, TR-FRET, GST-NR2E3, biotin-RetCOR; Photoreceptor-specific nuclear receptor (Homo sapiens), Q9Y5X4; 1536-well; inhibition of corepressor binding, % at 4.78 µM; 320,000 tested, 0.12% active; AID 2300, 2010;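 active = percent inhibition above the cutoff of mean plus 3 SD of all tested compounds, set per screening campaign, cut at about 20% in these data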
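system = GST-tagged NR2E3 plus biotinylated RetCOR corepressor | input = 1.35 nM GST-NR2E3 | also added = 7 nM biotin-RetCOR | schedule = 5 h incubation at 4 °C | measured by = TR-FRET with europium anti-GST and streptavidin-D2, 340 nm excitation | read-out = percent loss of FRET ratio relative to control wells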
NR2E3 ag confirm: NR2E3 agonist confirmation in cells, cell-based, luminescence, CHO-S two-hybrid. shares compounds with NR2E3 ag-1. CHO-S mammalian two-hybrid NR2E3-NCOR, luciferase luminescence. inhibition, % at 3.98 µM. 2,300 tested, 51% active;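 active = average inhibition above a cutoff equal to the mean inhibition of all tested compounds plus one SD, cut at about 70% in these data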
GAL4-VP16 luc: GAL4-VP16 reporter modulators, confirmation, counter-screen for NR2E3 agonist project, cell-based, luminescence, CHO-S, high throughput; AID 624379, 2012; CHO-S GAL4-VP16 luciferase reporter; shares compounds with NR2E3 ag-1; inhibition, % at 3.98 µM; 2,300 tested, 29% active;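 active = mean inhibition above a cutoff equal to the average over all tested compounds plus one standard deviation, cut at about 70% in these data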;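 note: luciferase from a UAS reporter driven by GAL4-VP16 transactivation; higher means less reporter light so more repression of VP16 activity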
A number is an active result; n = inactive; x = no result given. An excerpt weighted towards active compounds, which were near 1.8% of everything screened.

SMILES | NR2E3 ag-1 | Jurkat NFkB inh | Gli-Sufu block | GalR3 antagonist | 697 NFkB inh | NR2E3 ag-2 | NR2E3 ag confirm | GAL4-VP16 luc
Cc1ccc(C)c(NC(=O)CN(C)C(=O)c2cccc(S(=O)(=O)N3CCN(Cc4ccccc4)CC3)c2)c1 | n | n | n | n | n | n | n | n
CN(C)c1nc(=NCc2cccs2)ss1 | 97 | x | n | n | x | x | n | n
Cc1ccccc1Cn1nnc(C(=O)Nc2cccc(C)c2C)c1N | n | n | n | n | n | n | 87 | n
COc1ccc(C(=O)NC(C)Cc2c[nH]c3ccccc23)cc1 (stereo not drawn) | n | x | x | n | x | x | x | x
COc1ccc(C(=O)Nc2cc3c(cc2OC)CCCC3)cc1Br | n | n | n | n | n | n | x | x
COc1ccc(N2CC(O)(c3ccc(OC(F)F)cc3)[N+]3=C2CCCC3)cc1 (stereo not drawn) | n | n | n | n | n | n | x | x
COc1cc(CCc2ccccc2)c(C(=O)O)c(O)c1CC=C(C)C | 85 | x | n | n | x | x | 99 | 78
O=C(CNc1cccc(S(=O)(=O)N2CCCC2)c1)Nc1ccc(C(F)(F)F)cc1 | n | n | n | n | n | n | n | n
COC(=O)c1c(C)oc2ccc(N(C(C)=O)S(=O)(=O)c3ccccc3)cc12 | 98 | n | n | n | n | n | 84 | n
CCOCCOC(=O)c1[nH]c2c(c1C)C(=O)CC(c1cc(OC)c(OC)c(OC)c1)C2 (stereo not drawn) | n | n | n | n | n | n | n | n
COc1cc2c(cc1OC)-c1cc(Nc3ccc(C(=O)O)cc3)nc(=O)n1CC2 | n | n | n | n | n | n | x | x
CC(C)S(=O)(=O)N[C@@H]1c2cc3c(cc2[C@H](c2ccccc2)[C@H]1C)OCO3 | x | x | x | n | x | x | x | x
Cc1ccc(C(C)C)c(OCc2ccc(C(=O)N/N=C/c3ccc(C(=O)O)cc3)cc2)c1 | n | n | n | n | n | n | x | x
COc1cc(CCc2ccccc2)c(C(=O)O)c(O)c1C/C=C(/C)CCC=C(C)C | n | x | n | n | n | x | 98 | 71
CCOc1ccc(S(=O)(=O)N2CCc3cc(OC)c(OC)cc3C2)cc1 | n | n | n | n | n | n | x | x
COc1cccc(/C=N/Nc2ccc([N+](=O)[O-])cn2)c1O | 103 | n | n | n | n | n | 99 | 93
CCOc1ccc(S(=O)(=O)Nc2ccccc2C(=O)N(C)C2CCN(C)CC2)cc1 | n | n | x | n | n | n | x | x
Cc1cc(N2CCN(CC(C)(C)O)C[C@@H]2C)ccc1N1CCN(CC(C)(C)O)[C@@H](C)C1 | x | x | x | n | x | x | x | x
O=C(C(=O)N1CCC(CNS(=O)(=O)c2ccccc2)CC1)c1cc2ccccc2o1 | x | x | x | n | x | x | x | x
Cc1ccc(OCCNC(=O)c2ccccc2OCc2c(C)noc2C)cc1 | n | n | n | n | n | n | x | x
Cc1ccc2c(c1)Oc1ccc([N+](=O)[O-])cc1C(=O)N2 | n | n | n | n | n | n | x | x
CCOC(=O)N1CCN(C(=O)Cn2ncc3ccccc32)CC1 | n | n | n | n | n | n | x | x
O=C(COc1ccc2ccccc2c1Br)N1CCCCC1 | n | n | n | x | n | n | x | x
CCOC(=O)N[C@@H](CC(C)C)C(=O)N1CCC[C@H]1C(=O)NCc1ccccc1 | x | x | x | n | x | x | x | x
O=C(O)[C@H]1CCC(=O)N1Cc1ccco1 | n | n | n | n | n | n | x | x
SMILES | NR2E3 ag-1 | Jurkat NFkB inh | Gli-Sufu block | GalR3 antagonist | 697 NFkB inh | NR2E3 ag-2 | NR2E3 ag confirm | GAL4-VP16 luc
Cc1ccc(-n2ncc3c(SCc4cccc(C)c4)ncnc32)cc1 | n | n | n | n | n | n | x | x
CC(=O)c1c(C)oc2ccc(N(C(C)=O)S(=O)(=O)c3cccc4cccnc34)cc12 | 86 | n | n | n | n | n | 94 | 74
CC(=O)c1c(C)oc2ccc(NS(=O)(=O)c3ccc(C)cc3)cc12 | 80 | n | n | n | n | n | n | n
Cc1cc(C)c(NC(=O)CN(C)C(=O)CCN2C(=O)C3CCCCC3C2=O)c(C)c1 (stereo not drawn) | n | x | x | n | x | x | x | x
Cc1nn(Cc2cccc(F)c2)c(C)c1NC(=O)c1ccc(COc2ccccc2Cl)cc1 | 79 | n | n | n | n | n | 94 | n
Cc1ccnc(NC(=O)Cc2ccc(-c3ccccc3)cc2)c1 | 93 | n | n | n | n | n | 98 | n
CCCN1CCCCC(NC(=O)c2c(F)cccc2F)C1=O (stereo not drawn) | x | x | x | n | x | x | x | x
CC(C)C[C@H]1COc2ccc(Cl)cc2S(=O)(=O)N1 | x | x | x | n | x | x | x | x
CC1(C)CC(=Cc2cc(O)ccc2[N+](=O)[O-])C(=O)c2ccccc21 | 98 | x | x | x | x | x | 99 | 71
CC(C)C[C@H]1COc2cc(NCc3ccc(Cl)c(Cl)c3)ccc2S(=O)(=O)N1 | x | x | x | n | x | x | x | x
COc1ccc(S(=O)(=O)NCc2cccnc2)cc1 | n | n | n | n | n | n | x | x
CC1Oc2ccccc2N(CC(=O)NC2CCCCC2)C1=O (stereo not drawn) | n | n | n | n | n | n | x | x
C[C@H](CO)N1C[C@H](C)[C@@H](CN(C)S(C)(=O)=O)OCc2cn(nn2)CCCC1=O | x | x | x | n | x | x | x | x
C/C(=N\Nc1cccc2cccnc12)c1ccccc1O | n | n | n | n | n | n | x | x
O=Cc1cc2cc3c(cc2nc1Cl)OCCO3 | x | n | n | x | n | n | x | x
